Calls of active or inactive are those of the source. No cut-off for these calls is given here. A value given as a limit tells only on which side of the number the result lay.

The results in this text go back to ChEMBL document CHEMBL4732230, “Design, synthesis, and biological evaluation of 4-benzoylamino-1H-pyrazole-3-carboxamide derivatives as potent CDK2 inhibitors” (Eur J Med Chem, 2021).

One test addresses CDK3/Cyclin E (Homo sapiens, UniProt Q00526). The test is described as follows: Inhibition of CDK3/cyclin E1 (unknown origin) using FAM-labeled peptide and ATP as substrate preincubated for 10 mins followed by substrate addition by mobility shift assay. The format is protein-complex assay. The method in brief:
(§1)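 Mobility shift assay in 50 mM HEPES pH 7.5 with 0.0015% Brij-35. Kinase was added to serially diluted compound in 10% DMSO and held 10 min at room temperature. FAM-labeled peptide and ATP were then added and the mixture incubated at 28 °C for the specified time. Reactions were stopped with EDTA-containing buffer.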

Test [1] relates to A2058. Kind of test: Induction of cell cycle arrest in human A2058 cells assessed as accumulation at S phase at 0.2 uM after 24 hrs by propidium iodide/RNase staining based flow cytometric analysis (reference value: 30.76 %). The format is functional. In general terms: A flow cytometer gives signals particle by particle.
Test [2] has as its system A2058. Kind of test: Induction of cell cycle arrest in human A2058 cells assessed as accumulation at G2 phase at 0.2 uM after 24 hrs by propidium iodide/RNase staining based flow cytometric analysis (reference value: 21.19 %). The format is functional.
The target of test [3] is Cyclin-dependent kinase 2 (Homo sapiens) (UniProt P24941). The test is described as follows: Inhibition of CDK2 in human MV4-11 cells assessed as downregulation of Mcl-1 expression at 0.1875 to 3 uM after 24 hrs by immunoblot analysis. The format is cell-based. Conditions: dose 0.1875-3 µM. The method, boiled down:
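MV4-11 cells exposed to compound for 24 h. Lysates were resolved by 8% or 10% SDS-PAGE and blotted to nitrocellulose. Blots were probed with anti-Mcl-1 overnight at 4 °C, then HRP secondary at 1:10,000. Bands were developed by ECL, with GAPDH as loading control.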
In general terms: Immunoblotting shows a protein as a band on a membrane.

In a further test the target is CDK4/Cyclin D3 (Homo sapiens, UniProt P11802). Kind of test: Inhibition of CDK4/cyclin D3 (unknown origin) using FAM-labeled peptide and ATP as substrate preincubated for 10 mins followed by substrate addition by mobility shift assay. The format is protein-complex assay.
Another test addresses CDK6/cyclin D3 (Homo sapiens, UniProt Q00534). Kind of test: Inhibition of CDK6/cyclin D3 (unknown origin) using FAM-labeled peptide and ATP as substrate preincubated for 10 mins followed by substrate addition by mobility shift assay. The format is protein-complex assay. The method in brief: as §1
In test [4] the test system is A2058. Kind of test: Induction of cell cycle arrest in human A2058 cells assessed as accumulation at G1 phase at 0.2 uM after 24 hrs by propidium iodide/RNase staining based flow cytometric analysis (reference value: 48.05 %). The format is functional.
For test [5], the system named is A2058. The test is described as follows: Induction of apoptosis in human A2058 cells assessed as early apoptotic cells at 0.2 uM measured after 48 hrs by Annexin V-FITC/propidium iodide staining based flow cytometry (reference value: 3.13 %). The format is functional.
For test [6], the target named is Cyclin-dependent kinase 1/cyclin B1 (Homo sapiens, UniProt P06493). The format is protein-complex assay.
Test [7] concerns A2058. Kind of test: Induction of apoptosis in human A2058 cells assessed as upregulation of cleaved PARP level after 24 hrs by immunoblot analysis. Conditions: dose 0.1875-1.5 µM. The format is functional, cell-based. The method in brief: (§2)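 A2058 cells treated with compound for 24 h and lysed. Lysates were run on 8% or 10% SDS-PAGE and transferred to nitrocellulose, then blocked in 5% milk/TBST for 60 min. Blots were probed overnight at 4 °C for cleaved caspase-3 or cleaved PARP, then with HRP secondary at 1:10,000 for 1 h. Detection was by ECL, with tubulin as loading control.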

Test [8] concerns A2058. The test is described as follows: Induction of apoptosis in human A2058 cells assessed as late apoptotic cells at 1 uM measured after 48 hrs by Annexin V-FITC/propidium iodide staining based flow cytometry (reference value: 1.85 %). The format is functional.
The test system of test [9] is A2058. The test is described as follows: Induction of apoptosis in human A2058 cells assessed as upregulation of cleaved caspase-3 level after 24 hrs by immunoblot analysis. The format is functional, cell-based. Conditions: dose 0.1875-1.5 µM. The method, boiled down:
as §2

Chain of CDK4/Cyclin D3 (P11802 whole entry): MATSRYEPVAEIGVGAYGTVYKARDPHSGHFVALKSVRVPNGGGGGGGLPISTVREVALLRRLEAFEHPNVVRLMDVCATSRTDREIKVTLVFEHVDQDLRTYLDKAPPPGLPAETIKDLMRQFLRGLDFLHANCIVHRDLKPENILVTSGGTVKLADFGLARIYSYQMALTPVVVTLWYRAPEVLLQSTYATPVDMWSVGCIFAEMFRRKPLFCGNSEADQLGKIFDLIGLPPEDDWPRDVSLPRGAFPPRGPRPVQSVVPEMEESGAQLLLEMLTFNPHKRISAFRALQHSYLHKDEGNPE
Chain of CDK4/Cyclin D3 (P30281 whole entry, further chain): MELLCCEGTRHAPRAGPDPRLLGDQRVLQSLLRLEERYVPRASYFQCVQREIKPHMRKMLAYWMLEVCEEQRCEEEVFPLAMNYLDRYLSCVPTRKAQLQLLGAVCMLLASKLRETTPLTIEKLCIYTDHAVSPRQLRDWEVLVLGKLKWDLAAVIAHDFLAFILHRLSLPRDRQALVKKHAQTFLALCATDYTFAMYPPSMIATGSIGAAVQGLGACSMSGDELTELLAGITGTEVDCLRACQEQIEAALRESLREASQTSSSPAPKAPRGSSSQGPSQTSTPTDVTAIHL
Chain of Cyclin-dependent kinase 1/cyclin B1 (P06493 whole entry): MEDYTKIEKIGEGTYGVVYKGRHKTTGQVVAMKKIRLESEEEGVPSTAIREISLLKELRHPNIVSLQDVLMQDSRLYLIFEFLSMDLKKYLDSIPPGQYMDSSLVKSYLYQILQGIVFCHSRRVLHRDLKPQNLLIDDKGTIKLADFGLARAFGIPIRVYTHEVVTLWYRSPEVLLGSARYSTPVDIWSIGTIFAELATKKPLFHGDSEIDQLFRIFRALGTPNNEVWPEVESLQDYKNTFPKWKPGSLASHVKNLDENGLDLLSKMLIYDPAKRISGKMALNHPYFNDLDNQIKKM
Chain of Cyclin-dependent kinase 1/cyclin B1 (P14635 whole entry, further chain): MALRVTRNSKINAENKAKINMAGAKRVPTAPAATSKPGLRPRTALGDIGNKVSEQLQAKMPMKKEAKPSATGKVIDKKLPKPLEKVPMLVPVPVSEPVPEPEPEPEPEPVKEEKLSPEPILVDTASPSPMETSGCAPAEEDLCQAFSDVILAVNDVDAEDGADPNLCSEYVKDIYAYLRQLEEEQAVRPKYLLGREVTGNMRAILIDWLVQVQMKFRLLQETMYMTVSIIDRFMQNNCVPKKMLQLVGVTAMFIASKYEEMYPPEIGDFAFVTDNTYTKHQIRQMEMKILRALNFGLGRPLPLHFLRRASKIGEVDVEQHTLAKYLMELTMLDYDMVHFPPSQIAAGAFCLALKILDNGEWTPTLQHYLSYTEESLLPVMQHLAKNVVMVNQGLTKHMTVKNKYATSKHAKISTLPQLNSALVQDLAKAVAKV
Chain of CDK3/Cyclin E (P24864 whole entry): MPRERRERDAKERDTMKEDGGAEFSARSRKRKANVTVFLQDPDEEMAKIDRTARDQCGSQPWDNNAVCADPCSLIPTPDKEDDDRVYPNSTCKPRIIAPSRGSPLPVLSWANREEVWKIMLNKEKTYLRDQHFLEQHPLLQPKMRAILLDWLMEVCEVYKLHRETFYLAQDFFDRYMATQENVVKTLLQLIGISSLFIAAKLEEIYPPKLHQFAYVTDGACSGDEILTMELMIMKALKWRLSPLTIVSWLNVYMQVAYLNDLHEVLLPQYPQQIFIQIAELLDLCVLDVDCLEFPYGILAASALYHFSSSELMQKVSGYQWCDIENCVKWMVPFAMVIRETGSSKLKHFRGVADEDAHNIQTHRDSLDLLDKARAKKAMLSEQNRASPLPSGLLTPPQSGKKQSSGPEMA
Chain of CDK3/Cyclin E (Q00526 whole entry): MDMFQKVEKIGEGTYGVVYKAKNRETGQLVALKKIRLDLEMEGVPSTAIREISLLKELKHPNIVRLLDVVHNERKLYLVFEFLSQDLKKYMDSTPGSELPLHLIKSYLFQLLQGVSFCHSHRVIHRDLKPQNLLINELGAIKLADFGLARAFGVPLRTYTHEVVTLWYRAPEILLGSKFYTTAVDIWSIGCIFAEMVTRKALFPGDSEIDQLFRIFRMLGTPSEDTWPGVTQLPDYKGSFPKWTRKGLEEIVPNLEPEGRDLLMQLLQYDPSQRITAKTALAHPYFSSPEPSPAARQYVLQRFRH
Chain of CDK6/cyclin D3 (P30281 whole entry): as the sequence (P30281 whole entry, further chain) above
Chain of CDK6/cyclin D3 (Q00534 whole entry): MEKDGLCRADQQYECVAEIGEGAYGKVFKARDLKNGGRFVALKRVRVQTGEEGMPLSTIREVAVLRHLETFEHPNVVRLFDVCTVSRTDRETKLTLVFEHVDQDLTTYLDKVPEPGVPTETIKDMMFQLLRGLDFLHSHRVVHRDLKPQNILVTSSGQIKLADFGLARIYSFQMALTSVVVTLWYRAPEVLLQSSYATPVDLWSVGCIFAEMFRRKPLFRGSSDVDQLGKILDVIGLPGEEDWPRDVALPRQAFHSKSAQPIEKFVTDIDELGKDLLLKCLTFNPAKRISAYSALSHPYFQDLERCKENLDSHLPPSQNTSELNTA

The IC50 is the concentration that gives 50% inhibition. `NC(=O)c1ccc(-c2ccc(F)c(C(=O)Nc3c[nH]nc3C(=O)Nc3ccc(F)cc3)c2F)cn1`: the IC50 on CDK3/Cyclin E is 113 nM; on CDK4/Cyclin D3, 3480 nM; on CDK6/cyclin D3, more than 18000 nM; in [6], 1020 nM. Besides, the Activity in the test on A2058 [1] is 41.35%; in the test with A2058 [2] it was 21.76%; in the test on A2058 [4] it was 36.89%; in the test on A2058 [5] it was 4.52%; in the test with A2058 [7], “Dose-dependent effect”; in the test on A2058 [8], 28.6%. Further, in the test with A2058 [9], the Activity result is “Dose-dependent effect”. Further, in [3], the inhibition result was “Active”.
